In ChEMBL document CHEMBL2321783, “Structure-activity relationships of peptides incorporating a bioactive reverse-turn heterocycle at the melanocortin receptors: identification of a 5800-fold mouse melanocortin-3 receptor (mMC3R) selective antagonist/partial agonist versus the mouse melanocortin-4 receptor (mMC4R)” (J Med Chem, 2013):

Tests used:
[1] = target: Melanocortin receptor 3 (Mus musculus) (UniProt P33033); test: Partial agonist activity at mouse MC3 receptor expressed in HEK293 cells at 10^-4 M to 10^-12 M after 6 hrs by cAMP-based beta-galactosidase reporter gene assay; type: functional, cell-based
Procedure, shortened: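 In the mMC3R HEK-293 CRE/β-galactosidase reporter assay, cells were exposed 6 h to peptide at 10^-4 to 10^-12 M in IBMX/BSA medium. Maximal efficacy is expressed relative to NDP-MSH run on the same plate.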

Melanocortin receptor 3 [2] = target: T1, Melanocortin receptor 3 (Mus musculus, UniProt P33033); test: Antagonist activity at mouse MC3 receptor expressed in HEK293 cells after 6 hrs by cAMP-based beta-galactosidase reporter gene assay; type: functional, cell-based; settings: read-out: pA2 (converted)
[3] = target: Melanocyte-stimulating hormone receptor (Mus musculus, UniProt Q01727); test: Agonist activity at mouse MC1 receptor expressed in HEK293 cells after 6 hrs by cAMP-based beta-galactosidase reporter gene assay; type: functional, cell-based
Procedure, shortened: (§1)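 HEK-293 cells stably expressing the mouse receptor, kept in DMEM with 10% fetal calf serum, transfected with CRE/β-galactosidase reporter. Efficacy is relative to NDP-MSH on the same plate. EC50 is the mean of duplicate wells from three or more independent experiments, fitted by nonlinear least squares.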

Melanocortin receptor 5 = Melanocortin receptor 5 (Mus musculus, UniProt P41149); test: Agonist activity at mouse MC5 receptor expressed in HEK293 cells after 6 hrs by cAMP-based beta-galactosidase reporter gene assay; type: functional, cell-based; procedure, shortened: as §1
Melanocortin receptor 3 [4] = target: T1, Melanocortin receptor 3; test: Agonist activity at mouse MC3 receptor expressed in HEK293 cells after 6 hrs by cAMP-based beta-galactosidase reporter gene assay; type: functional, cell-based; procedure, shortened: as §1
Melanocortin receptor 4 = Melanocortin receptor 4 (Mus musculus, UniProt P56450); test: Agonist activity at mouse MC4 receptor expressed in HEK293 cells after 6 hrs by cAMP-based beta-galactosidase reporter gene assay; type: functional, cell-based; procedure, shortened: as §1
Mus musculus = organism: Mus musculus; test: Selectivity for mouse MC3 receptor over mouse MC4 receptor

T1 sequence (P33033 whole entry): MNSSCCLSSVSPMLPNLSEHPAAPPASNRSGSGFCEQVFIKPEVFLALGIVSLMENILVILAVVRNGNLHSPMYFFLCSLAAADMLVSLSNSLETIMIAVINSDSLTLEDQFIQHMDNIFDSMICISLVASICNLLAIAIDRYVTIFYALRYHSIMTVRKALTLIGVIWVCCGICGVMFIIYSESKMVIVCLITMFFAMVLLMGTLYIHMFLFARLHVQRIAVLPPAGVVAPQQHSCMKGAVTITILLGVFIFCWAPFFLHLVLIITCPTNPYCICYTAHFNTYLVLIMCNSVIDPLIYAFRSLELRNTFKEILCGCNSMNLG
Chain of Melanocortin receptor 4 (P56450 whole entry): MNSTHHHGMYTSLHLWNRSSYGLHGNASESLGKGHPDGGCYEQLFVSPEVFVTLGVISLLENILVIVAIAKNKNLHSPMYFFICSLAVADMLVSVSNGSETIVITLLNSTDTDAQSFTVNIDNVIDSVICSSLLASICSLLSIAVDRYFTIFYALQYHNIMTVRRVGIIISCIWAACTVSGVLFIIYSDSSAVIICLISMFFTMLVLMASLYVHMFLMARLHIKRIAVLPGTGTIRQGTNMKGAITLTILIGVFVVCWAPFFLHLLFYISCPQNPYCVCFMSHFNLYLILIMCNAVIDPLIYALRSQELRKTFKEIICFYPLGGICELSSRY
Chain of Melanocortin receptor 5 (P41149 whole entry): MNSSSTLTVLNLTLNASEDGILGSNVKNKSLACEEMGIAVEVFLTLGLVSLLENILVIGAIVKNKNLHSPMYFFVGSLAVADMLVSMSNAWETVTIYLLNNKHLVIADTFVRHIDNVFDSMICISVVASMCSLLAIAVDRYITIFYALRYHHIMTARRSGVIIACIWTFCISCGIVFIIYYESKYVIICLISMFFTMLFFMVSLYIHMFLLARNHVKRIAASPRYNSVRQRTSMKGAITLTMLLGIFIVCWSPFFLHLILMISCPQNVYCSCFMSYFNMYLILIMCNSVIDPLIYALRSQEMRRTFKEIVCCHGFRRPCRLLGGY
Chain of Melanocyte-stimulating hormone receptor (Q01727 whole entry): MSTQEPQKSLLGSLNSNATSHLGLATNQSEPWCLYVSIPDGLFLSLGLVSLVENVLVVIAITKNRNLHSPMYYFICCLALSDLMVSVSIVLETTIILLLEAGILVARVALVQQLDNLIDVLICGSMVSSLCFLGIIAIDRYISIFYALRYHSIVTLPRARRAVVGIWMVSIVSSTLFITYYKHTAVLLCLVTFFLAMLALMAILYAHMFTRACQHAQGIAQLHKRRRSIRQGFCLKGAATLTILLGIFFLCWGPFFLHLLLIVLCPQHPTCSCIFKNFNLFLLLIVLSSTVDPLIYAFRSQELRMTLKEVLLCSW
Chain of Melanocortin receptor 3 (Mus musculus) (P33033 whole entry): as the sequence (P33033 whole entry) above

Row | Compound | EC50 (Melanocortin receptor 3 [4]) [nM] | also measured
1 | C[C@@H]1NC(=O)[C@H](CC(N)=O)NC(=O)[C@H](Cc2c[nH]c3ccccc23)N2C[C@H](CCCNC(=N)N)NC(=O)[C@@H](CSCC2=O)NC(=O)[C@@H](Cc2ccc3ccccc3c2)NC(=O)[C@H](Cc2cnc[nH]2)NC(=O)[C@@H](NC(=O)[C@@H](N)Cc2ccc(O)cc2)CSSC[C@@H](C(=O)N[C@@H](Cc2ccc(O)cc2)C(N)=O)NC(=O)[C@H](Cc2ccccc2)NC1=O | – | Emax [1]: 20%
2 | C[C@@H]1NC(=O)[C@H](CC(N)=O)NC(=O)[C@H](Cc2c[nH]c3ccccc23)N2C[C@H](CCCN=C(N)N)NC(=O)[C@@H](CSCC2=O)NC(=O)[C@@H](Cc2ccc3ccccc3c2)NC(=O)[C@H](Cc2cnc[nH]2)NC(=O)[C@@H](NC(=O)[C@@H](N)Cc2ccc(O)cc2)CSSC[C@@H](C(=O)N[C@@H](Cc2ccc(O)cc2)C(N)=O)NC(=O)[C@H](Cc2ccccc2)NC1=O | – | Kb (Melanocortin receptor 3 [2]): 25.1 nM
3 | C[C@@H]1NC(=O)[C@H](Cc2cnc[nH]2)NC(=O)[C@@H](NC(=O)[C@@H](N)Cc2ccc(O)cc2)CSSC[C@@H](C(=O)N[C@@H](Cc2ccc(O)cc2)C(N)=O)NC(=O)[C@H](Cc2ccccc2)NC(=O)[C@H](C)NC(=O)[C@H](CC(N)=O)NC(=O)[C@H](Cc2c[nH]c3ccccc23)N2C[C@H](CCCN=C(N)N)NC(=O)[C@@H](CSCC2=O)NC1=O | 7720 | EC50 [3]: 12500 nM; EC50 (Melanocortin receptor 5): 7700 nM; EC50 (Melanocortin receptor 4): 20100 nM
4 | C[C@@H]1NC(=O)[C@H](CC(N)=O)NC(=O)[C@H](Cc2c[nH]c3ccccc23)N2C[C@H](CCCCNC(=N)N)NC(=O)[C@@H](CSCC2=O)NC(=O)[C@@H](Cc2ccccc2)NC(=O)[C@H](Cc2cnc[nH]2)NC(=O)[C@@H](NC(=O)[C@@H](N)Cc2ccc(O)cc2)CSSC[C@@H](C(=O)N[C@@H](Cc2ccc(O)cc2)C(N)=O)NC(=O)[C@H](Cc2ccccc2)NC1=O | 1830 | –
5 | C[C@@H]1NC(=O)[C@H](CC(N)=O)NC(=O)[C@H](Cc2c[nH]c3ccccc23)N2C[C@H](CCCNC(=N)N)NC(=O)[C@@H](CSCC2=O)NC(=O)[C@@H](Cc2ccc(-c3ccccc3)cc2)NC(=O)[C@H](Cc2cnc[nH]2)NC(=O)[C@@H](NC(=O)[C@@H](N)Cc2ccc(O)cc2)CSSC[C@@H](C(=O)N[C@@H](Cc2ccc(O)cc2)C(N)=O)NC(=O)[C@H](Cc2ccccc2)NC1=O | – | Emax [1]: 10%; Kb (Melanocortin receptor 3 [2]): 0.126 nM; Selectivity ratio (Mus musculus): 5800
6 | C[C@@H]1NC(=O)[C@H](CC(N)=O)NC(=O)[C@H](C)N2C[C@H](CCCNC(=N)N)NC(=O)[C@@H](CSCC2=O)NC(=O)[C@@H](Cc2ccccc2)NC(=O)[C@H](Cc2cnc[nH]2)NC(=O)[C@@H](NC(=O)[C@@H](N)Cc2ccc(O)cc2)CSSC[C@@H](C(=O)N[C@@H](Cc2ccc(O)cc2)C(N)=O)NC(=O)[C@H](Cc2ccccc2)NC1=O | 2230 | –
7 | C[C@@H]1NC(=O)[C@H](CC(N)=O)NC(=O)[C@H](Cc2c[nH]c3ccccc23)N2C[C@H](CCCN=C(N)N)NC(=O)[C@@H](CSCC2=O)NC(=O)[C@@H]2CCCN2C(=O)[C@H](Cc2cnc[nH]2)NC(=O)[C@@H](NC(=O)[C@@H](N)Cc2ccc(O)cc2)CSSC[C@@H](C(=O)N[C@@H](Cc2ccc(O)cc2)C(N)=O)NC(=O)[C@H](Cc2ccccc2)NC1=O | 10300 | –
8 | C[C@@H]1NC(=O)[C@H](CC(N)=O)NC(=O)[C@H](Cc2c[nH]c3ccccc23)N2C[C@H](C)NC(=O)[C@@H](CSCC2=O)NC(=O)[C@@H](Cc2ccccc2)NC(=O)[C@H](Cc2cnc[nH]2)NC(=O)[C@@H](NC(=O)[C@@H](N)Cc2ccc(O)cc2)CSSC[C@@H](C(=O)N[C@@H](Cc2ccc(O)cc2)C(N)=O)NC(=O)[C@H](Cc2ccccc2)NC1=O | 8070 | –
9 | C[C@@H]1NC(=O)[C@H](CC(N)=O)NC(=O)[C@H](Cc2c[nH]c3ccccc23)N2C[C@H](CCCNC(=N)N)NC(=O)[C@@H](CSCC2=O)NC(=O)[C@@H](Cc2ccccc2)NC(=O)[C@H](Cc2ccccc2)NC(=O)[C@@H](NC(=O)[C@@H](N)Cc2ccc(O)cc2)CSSC[C@@H](C(=O)N[C@@H](Cc2ccc(O)cc2)C(N)=O)NC(=O)[C@H](Cc2ccccc2)NC1=O | 4500 | –

Second part, led by results:

Row | EC50 (Melanocortin receptor 3 [4]) [nM] | Compound | also measured
10 | 230 | C[C@@H]1NC(=O)[C@H](CC(N)=O)NC(=O)[C@H](Cc2ccc(-c3ccccc3)cc2)N2C[C@H](CCCN=C(N)N)NC(=O)[C@@H](CSCC2=O)NC(=O)[C@@H](Cc2ccccc2)NC(=O)[C@H](Cc2cnc[nH]2)NC(=O)[C@@H](NC(=O)[C@@H](N)Cc2ccc(O)cc2)CSSC[C@@H](C(=O)N[C@@H](Cc2ccc(O)cc2)C(N)=O)NC(=O)[C@H](Cc2ccccc2)NC1=O | –
11 | 1.7 | C[C@@H]1NC(=O)[C@H](CC(N)=O)NC(=O)[C@H](Cc2c[nH]c3ccccc23)NC(=O)[C@H](CCCN=C(N)N)NC(=O)[C@@H](Cc2ccccc2)NC(=O)[C@H](Cc2cnc[nH]2)NC(=O)[C@@H](NC(=O)[C@@H](N)Cc2ccc(O)cc2)CSSC[C@@H](C(=O)N[C@@H](Cc2ccc(O)cc2)C(N)=O)NC(=O)[C@H](Cc2ccccc2)NC1=O | EC50 [3]: 0.3 nM; EC50 (Melanocortin receptor 5): 1.45 nM; EC50 (Melanocortin receptor 4): 0.17 nM
12 | 200 | C[C@@H]1NC(=O)[C@H](CC(N)=O)NC(=O)[C@H](Cc2ccc3ccccc3c2)N2C[C@H](CCCNC(=N)N)NC(=O)[C@@H](CSCC2=O)NC(=O)[C@@H](Cc2ccccc2)NC(=O)[C@H](Cc2cnc[nH]2)NC(=O)[C@@H](NC(=O)[C@@H](N)Cc2ccc(O)cc2)CSSC[C@@H](C(=O)N[C@@H](Cc2ccc(O)cc2)C(N)=O)NC(=O)[C@H](Cc2ccccc2)NC1=O | –
13 | 190 | C[C@@H]1NC(=O)[C@H](CC(N)=O)NC(=O)[C@H](Cc2c[nH]c3ccccc23)N2C[C@H](CCCNC(=N)N)NC(=O)[C@@H](CSCC2=O)NC(=O)[C@@H](Cc2cccc3ccccc23)NC(=O)[C@H](Cc2cnc[nH]2)NC(=O)[C@@H](NC(=O)[C@@H](N)Cc2ccc(O)cc2)CSSC[C@@H](C(=O)N[C@@H](Cc2ccc(O)cc2)C(N)=O)NC(=O)[C@H](Cc2ccccc2)NC1=O | –
14 | 49 | C[C@@H]1NC(=O)[C@H](CC(N)=O)NC(=O)[C@H](Cc2c[nH]c3ccccc23)N2C[C@H](CCCNC(=N)N)NC(=O)[C@@H](CSCC2=O)NC(=O)[C@@H](Cc2ccc(I)cc2)NC(=O)[C@H](Cc2cnc[nH]2)NC(=O)[C@@H](NC(=O)[C@@H](N)Cc2ccc(O)cc2)CSSC[C@@H](C(=O)N[C@@H](Cc2ccc(O)cc2)C(N)=O)NC(=O)[C@H](Cc2ccccc2)NC1=O | –
